Data on 4 compounds can be found in ChEMBL document CHEMBL1135768, “Design, synthesis, and SAR of tachykinin antagonists: modulation of balance in NK(1)/NK(2) receptor antagonist activity” (J Med Chem, 2002).

The structures appear in SMILES notation.

The target of series [1] is T1, Substance-K receptor (Homo sapiens, UniProt P21452).
T1 sequence (P21452 whole entry): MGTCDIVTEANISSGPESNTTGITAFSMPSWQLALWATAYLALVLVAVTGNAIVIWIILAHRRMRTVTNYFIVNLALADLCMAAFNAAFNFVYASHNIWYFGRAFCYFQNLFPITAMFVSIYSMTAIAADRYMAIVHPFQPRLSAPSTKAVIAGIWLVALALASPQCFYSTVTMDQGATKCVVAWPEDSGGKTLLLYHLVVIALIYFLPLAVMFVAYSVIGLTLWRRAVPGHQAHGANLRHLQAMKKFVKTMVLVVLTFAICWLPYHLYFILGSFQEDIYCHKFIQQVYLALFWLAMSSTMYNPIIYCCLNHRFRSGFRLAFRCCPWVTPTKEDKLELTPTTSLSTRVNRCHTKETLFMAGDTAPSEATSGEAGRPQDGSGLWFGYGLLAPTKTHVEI
As to the kind of experiment: Inhibition of binding of [3H]NKA to human Tachykinin receptor 2 (NK2) in mouse erythroleukemia cells.

The next series concerns the target T2, Neuromedin-K receptor (Homo sapiens, UniProt P29371).
T2 sequence (P29371 whole entry): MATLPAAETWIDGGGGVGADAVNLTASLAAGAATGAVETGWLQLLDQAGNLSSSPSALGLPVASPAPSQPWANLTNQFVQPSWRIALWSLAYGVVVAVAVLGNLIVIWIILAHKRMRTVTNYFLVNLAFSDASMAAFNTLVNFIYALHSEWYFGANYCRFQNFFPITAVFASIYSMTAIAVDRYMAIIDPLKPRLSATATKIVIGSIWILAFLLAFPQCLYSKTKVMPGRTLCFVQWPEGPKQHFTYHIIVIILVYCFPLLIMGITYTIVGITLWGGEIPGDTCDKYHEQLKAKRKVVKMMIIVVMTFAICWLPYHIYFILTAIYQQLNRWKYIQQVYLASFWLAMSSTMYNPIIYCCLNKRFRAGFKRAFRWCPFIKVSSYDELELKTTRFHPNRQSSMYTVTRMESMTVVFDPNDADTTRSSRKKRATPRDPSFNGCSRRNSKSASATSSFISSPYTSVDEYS
As to the kind of experiment: Inhibition of binding of [125I]MPNI to human Tachykinin receptor 3 (NK3) expressed in mouse erythroleukemia cells. The format is cell-based.

Series [2] addresses T3, Substance-K receptor (Cavia porcellus) (UniProt Q64077).
T3 sequence (whole entry): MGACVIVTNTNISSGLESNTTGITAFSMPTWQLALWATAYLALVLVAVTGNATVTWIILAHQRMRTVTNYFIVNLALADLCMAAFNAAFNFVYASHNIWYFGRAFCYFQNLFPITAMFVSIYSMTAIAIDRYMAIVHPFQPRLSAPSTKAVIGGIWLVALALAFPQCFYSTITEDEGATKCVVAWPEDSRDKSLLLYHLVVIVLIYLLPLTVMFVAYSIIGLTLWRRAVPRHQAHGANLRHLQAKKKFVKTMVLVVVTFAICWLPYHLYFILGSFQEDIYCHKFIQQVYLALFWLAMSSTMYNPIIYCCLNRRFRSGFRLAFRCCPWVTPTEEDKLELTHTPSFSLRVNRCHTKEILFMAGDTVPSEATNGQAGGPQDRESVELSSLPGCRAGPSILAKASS
The series is described as follows: In vivo binding affinity towards Tachykinin receptor 2 (NK2) after oral administration in presence of agonist BANK in guinea pig pulmonary tissue in pulmonary mechanics assay.

Series [3] is described as follows: Bioavailability in rat (dose 1-10 uM/kg i.v.). It counts as ADME, organism-based. The note with it: in vivo, iv. The method in brief:
(§1)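 Compound given to rat (n = 3) or dog (n = 1) by iv bolus at 1–10 μmol/kg, or orally at 10–100 μmol/kg, as a solution in 75% poly(ethylene glycol) 400 in normal saline.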

In series [4] the target is Substance-P receptor (Cavia porcellus) (UniProt P30547). The series is described as follows: In vivo binding affinity towards Tachykinin receptor 1 after oral administration in presence of agonist ASMSP in guinea pig pulmonary tissue in lung plasma extravation assay. It counts as organism-based. The method in brief: (§2)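 Guinea pig lung plasma extravasation model. Antagonist dosed orally; NK1-selective agonist ASMSP challenge 2 h postdose. Single ED50 calculated from dose response in three to six animals per dose over 4–5 dose levels, doses staggered across several days.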
Sequence of Substance-P receptor (Cavia porcellus) (P30547 whole entry): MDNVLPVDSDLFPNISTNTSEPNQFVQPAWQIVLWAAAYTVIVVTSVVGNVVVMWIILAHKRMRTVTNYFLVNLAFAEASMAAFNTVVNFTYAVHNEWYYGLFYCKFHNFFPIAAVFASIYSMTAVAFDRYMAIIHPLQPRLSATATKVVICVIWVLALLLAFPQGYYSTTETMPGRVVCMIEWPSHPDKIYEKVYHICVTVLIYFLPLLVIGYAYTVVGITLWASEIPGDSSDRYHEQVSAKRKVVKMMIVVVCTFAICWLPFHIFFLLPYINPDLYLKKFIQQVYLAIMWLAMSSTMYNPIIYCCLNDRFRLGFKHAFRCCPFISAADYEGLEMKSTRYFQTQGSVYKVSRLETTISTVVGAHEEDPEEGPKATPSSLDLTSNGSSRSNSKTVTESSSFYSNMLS

Series [5] concerns the target T4, Substance-K receptor (Oryctolagus cuniculus) (UniProt P79218).
T4 sequence (whole entry): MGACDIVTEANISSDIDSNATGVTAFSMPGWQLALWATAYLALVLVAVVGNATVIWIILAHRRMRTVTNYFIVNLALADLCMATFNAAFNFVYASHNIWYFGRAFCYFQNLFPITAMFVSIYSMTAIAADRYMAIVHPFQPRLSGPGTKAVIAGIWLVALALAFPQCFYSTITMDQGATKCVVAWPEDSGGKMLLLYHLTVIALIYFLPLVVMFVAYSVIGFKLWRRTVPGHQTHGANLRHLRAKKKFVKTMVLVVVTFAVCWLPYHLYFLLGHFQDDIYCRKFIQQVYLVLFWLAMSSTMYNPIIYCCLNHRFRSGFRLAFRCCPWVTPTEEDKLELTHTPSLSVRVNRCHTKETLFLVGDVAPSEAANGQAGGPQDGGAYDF
As to the kind of experiment: Tested for the binding affinity towards tachykinin receptor 2 (NK2) in rabbit pulmonary artery tissue.

Series [6] is described as follows: Bioavailability in dog (dose 1-10 uM/kg i.v.). The format is ADME, organism-based, Canis lupus familiaris. The note with it: in vivo, iv. The method in brief: as §1
The target of a further series is Substance-P receptor (Homo sapiens, UniProt P25103). As to the kind of experiment: Inhibition of binding of [3H]SP to Tachykinin receptor 1 of human tachykinin receptor expressed in mouse erythroleukemia cells. It counts as cell-based.
Sequence of Substance-P receptor (P25103 whole entry): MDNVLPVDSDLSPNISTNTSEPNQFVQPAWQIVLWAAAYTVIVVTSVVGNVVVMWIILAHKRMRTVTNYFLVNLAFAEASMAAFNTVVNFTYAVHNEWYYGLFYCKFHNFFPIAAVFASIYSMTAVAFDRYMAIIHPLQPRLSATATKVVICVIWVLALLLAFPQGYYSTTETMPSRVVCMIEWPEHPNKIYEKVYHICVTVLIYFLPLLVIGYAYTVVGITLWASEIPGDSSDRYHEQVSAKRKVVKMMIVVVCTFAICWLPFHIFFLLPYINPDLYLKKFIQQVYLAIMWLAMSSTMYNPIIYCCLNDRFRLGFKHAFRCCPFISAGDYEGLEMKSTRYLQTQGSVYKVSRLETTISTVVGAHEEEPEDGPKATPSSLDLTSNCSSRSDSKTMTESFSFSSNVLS
Series [7] deals with T1, Substance-K receptor. As to the kind of experiment: Inhibition of binding of [3H]NKA to human Tachykinin receptor 2 (NK2) expressed in mouse erythroleukemia cells. It counts as cell-based.
Series [8] has as its target T3, Substance-K receptor (Cavia porcellus). The series is described as follows: In vivo potency as dose ratio (ED50 ratio for Tachykinin receptor 2 (NK2) in presence and absence of antagonist) in guinea pig PMM after intravenous administration at a dose 10 uM/Kg.
Series [9] deals with Substance-P receptor (Cavia porcellus) (UniProt P30547). As to the kind of experiment: In vivo potency as dose ratio (ED50 ratio for Tachykinin receptor 1 in presence and absence of antagonist) in guinea pig PMM after oral administration at a dose 30 uM/Kg.
The subject of series [10] is Substance-P receptor (Oryctolagus cuniculus). The series is described as follows: Tested for the binding affinity towards tachykinin receptor 1 (NK1) in rabbit pulmonary artery tissue.
In series [11] the target is T3, Substance-K receptor (Cavia porcellus). The series is described as follows: In vivo potency as dose ratio (ED50 ratio for Tachykinin receptor 2 (NK2) in presence and absence of antagonist) in guinea pig PMM after oral administration at a dose 30 uM/Kg.
For series [12], the target named is Substance-P receptor (Cavia porcellus) (UniProt P30547). As to the kind of experiment: In vivo potency as dose ratio (ED50 ratio for Tachykinin receptor 1 in presence and absence of antagonist) in guinea pig PMM after intravenous administration at a dose 10 uM/Kg.
Series [13] deals with T3, Substance-K receptor (Cavia porcellus). The series is described as follows: In vivo binding affinity towards Tachykinin receptor 2 (NK2) receptor after oral administration in presence of agonist BANK in guinea pig pulmonary tissue in pulmonary mechanics assay.
For series [14], the target named is Substance-P receptor (Cavia porcellus) (UniProt P30547). The series is described as follows: Effective dose concentration required for In vivo binding affinity towards Tachykinin receptor 1 after oral administration in presence of agonist ASMSP in guinea pig pulmonary tissue in lung plasma extravation assay. The format is organism-based. The method, boiled down: as §2

In series [15] the target is T3, Substance-K receptor (Cavia porcellus). As to the kind of experiment: Effective dose concentration required for In vivo binding affinity towards Tachykinin receptor 2 (NK2) receptor after oral administration in presence of agonist BANK in guinea pig pulmonary tissue in pulmonary mechanics assay.

A word on the Ki: it is a dissociation constant, usually derived from enzyme kinetics or from competition with a known ligand. A low value points to higher affinity. For orientation: ED50 means the dose at which the effect has come halfway, by size or by number of responders. Usually bioavailability stands for dose-corrected exposure relative to a reference, in per cent. A high value points to good availability. A word on the pKB: it is the KB on a negative log10 scale, so that one unit is a factor of ten. Low values mean a high KB, high ones a low KB. On to `COc1ccc(C2CCN(CC[C@H](CN(C)C(=O)c3cc(C#N)cc4ccccc34)c3ccc(Cl)c(Cl)c3)CC2)c([S@+](C)[O-])c1`, for which the Ki on Substance-K receptor [1] amounted to 0.34 nM; on Neuromedin-K receptor, 39 nM; on Substance-P receptor it was 0.14 nM. For the same compound, the ED50 stood at 3 µmol/kg in series [2] and 1 µmol/kg in series [4]. The bioavailability was determined as 7% in series [3] and 18% in [6]. The compound also returned a pKB in [5] of 8.7.

As for `CNC(=O)C1(N2CCCCC2=O)CCN(CC[C@H](CN(C)C(=O)c2c(OC)c(C#N)cc3ccccc23)c2ccc(Cl)c(Cl)c2)CC1`, the figures for the Ki at Substance-K receptor [7], on Neuromedin-K receptor and on Substance-P receptor were 35 nM, 9.4 nM and 0.27 nM, respectively. Besides, the dose ratio in series [8] is 155; in series [9] it was 50; in [11] it was 49; in series [12], 384. The pKB stood at 8.7 in series [10] and 8.2 in [5]. The ED50 in [4] was 0.5 µmol/kg; in series [13], 9.3 µmol/kg.

Regarding `CN(C[C@@H](CCN1CCC(c2ccccc2[S@+](C)[O-])CC1)c1ccc(Cl)c(Cl)c1)C(=O)c1cc(C#N)cc2ccccc12`, the inhibition constant Ki is 0.64 nM at Substance-K receptor [7] and 0.12 nM at Substance-P receptor. In addition, the ED50 is 0.6 µmol/kg in series [14] and 13 µmol/kg in series [15]. Besides, the bioavailability in series [3] is 9%; in series [6] it was 18%. In [5], this compound yielded a pKB of 8.26.

`COc1c(C#N)cc2ccccc2c1C(=O)N(C)C[C@@H](CCN1CCC(c2ccccc2[S@+](C)[O-])CC1)c1ccc(Cl)c(Cl)c1`: the results for the Ki on Substance-K receptor [7], at Neuromedin-K receptor and on Substance-P receptor were 67 nM, 220 nM and 0.17 nM, respectively. The dose ratio in series [8] worked out at 14; in series [9], 610; in series [11], 2. Also, the bioavailability amounted to 12% in series [3] and 51% in series [6]. The 50% effective dose (ED50) in [4] came to 0.07 µmol/kg.
